Measured values taken from ChEMBL document CHEMBL1139885, “De novo parallel design, synthesis and evaluation of inhibitors against the reverse transcriptase of human immunodeficiency virus type-1 and drug-resistant variants” (J Med Chem, 2007).
Active and inactive are the calls of the source. No cut-off for these calls is given here.

Experiments:
[1] = Cytotoxicity against Jurkat cells by XTT assay; assay type: cell-based; conditions: human
Summary of the method: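 Jurkat cells; XTT read-out, absorbance 450 nm with 620 nm reference. CC50 = concentration reducing viability by 50% versus inhibitor-free control.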

[2] = Inhibition of RNase H activity of HIV1 reverse transcriptase; parameters: species or system Human immunodeficiency virus 1
Summary of the method: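 FRET assay: RT (6 nM) with fluorescein-RNA/DNA-dabcyl hybrid substrate, 1 mM DTT, ± inhibitor; fluorescence read after 30 min at 37 °C. Triplicates; IC50 interpolated from dose-response curves.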

[3] = molecular target: T1, Human immunodeficiency virus type 1 reverse transcriptase (Human immunodeficiency virus 1, UniProt Q72547); test: Inhibition of DNA polymerase activity of HIV1 reverse transcriptase
[4] = Inhibition of drug-resistant reverse transcriptase […] mutant; parameters: species or system Human immunodeficiency virus 1
[5] = molecular target: T1, Human immunodeficiency virus type 1 reverse transcriptase; test: Inhibition of HIV1 wild type p66/p51 reverse transcriptase
Summary of the method: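 BH-10-derived p66/p51 RT, C-terminal His6 on p66, expressed in bacteria, Ni-NTA then cation exchange purified. Substrate mix: 50 µg/mL poly(rA)·oligo(dT)12-18, 50 µM dTTP, [3H]dTTP; 30 min 37 °C.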

[6] = Inhibition of drug-resistant reverse transcriptase L100I-K103 mutant; parameters: species or system Human immunodeficiency virus 1
Summary of the method: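 p66/p66 homodimer HIV-1 RT double mutant (His-tagged, E. coli-expressed, Ni-NTA purified). DNA polymerase activity: [3H]dTTP incorporation into poly(rA)n·oligo(dT)12-18. DMSO serial dilutions of inhibitor plus 14 ng RT in Tris-HCl pH 7.5/KCl/MgCl2, 10 min on ice, then substrate added, 30 min at 37 °C, scintillation counting. IC50 from a four-parameter logistic fit, from at least two experiments.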

[7] = molecular target: Human immunodeficiency virus type 1 reverse transcriptase (Human immunodeficiency virus 1) (UniProt Q72547); test: Inhibition of reverse transcriptase binding to DNA assessed as formation of RT-DNA complex by gel mobility shift assay
Summary of the method: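 RT 1.5 pmol preincubated 10 min at 4 °C with compound at 250 and 625 µM final. Then 0.12 pmol 5'-32P-labeled 54-nt duplex DNA added, in 10 mM HEPES, 30 mM ammonium sulfate, 0.25 mM DTT, 0.1 mg/mL BSA, pH 8.0; 10 min 32 °C. Run on nondenaturing 6.5% polyacrylamide gel, TBE, 4 °C; autoradiography.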

[8] = system: Human immunodeficiency virus 1; test: Inhibition of DNA polymerase activity of reverse transcriptase pre-incubated with drug assessed as impairment of primer elongation by DNA polymerase primer-extension assay
Summary of the method: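 Primer extension: 5′-32P-labelled 15-mer primed on circular φX174am3 template (4 nM T/P). RT (1.6 nM) preincubated 30 min on ice, with inhibitor before T/P addition, or with T/P for 5 min before inhibitor. Buffer 6.6 mM Tris-HCl pH 8.0, 4 mM DTT, 6 mM MgCl2, 33 mM NaCl, BSA, 20 µM each dNTP. Run 30 min at 37 °C; products resolved on gel and viewed by autoradiography.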

SMILES	CC50 [1]	IC50 [2]	IC50 [3]	other results
NC(=O)CC(=O)c1cccc(I)c1	> 312 µM	> 312 µM	29.6 µM	–
N#CCC(=O)c1cccc(I)c1	–	–	> 312 µM	–
NC(=O)c1[nH]cnc1-c1ccc(Cl)c(Br)c1	213 µM	41 µM	9.9 µM	IC50 [4]: 26.4 µM; IC50 [5]: 9.9 µM; IC50 [6]: 19.8 µM; Activity [7]: inactive
N#CCC(=O)c1cccc(C(=O)c2ccccc2)c1	251 µM	98 µM	9.8 µM	–
CCOP(=O)(OCC)Oc1cccc(C(=O)CC#N)c1	> 312 µM	112 µM	64.3 µM	–
NC(=O)CC(=O)c1cccc(C(=O)c2ccccc2)c1	–	–	> 312 µM	–
NC(=O)c1sc(N)nc1-c1ccccc1	> 312 µM	> 312 µM	80.7 µM	–
Cc1ccnc2c1NC(=O)c1cccnc1N2C1CC1	–	–	–	Activity [8]: Active; Activity [7]: inactive
NC(=O)c1sc(N)nc1-c1cccc(-c2ccccc2)c1	244 µM	249 µM	59.2 µM	–
NC(=O)c1sc(N)nc1-c1cccc(I)c1	–	–	125 µM	–
N#CCC(=O)Cc1cccc(I)c1	247 µM	20 µM	3.5 µM	IC50 [4]: 9.9 µM; Activity [8]: Active; IC50 [5]: 3.5 µM; IC50 [6]: 9.4 µM; Activity [7]: inactive
NC(=O)CC(=O)c1cccc(-c2ccccc2)c1	–	–	> 312 µM	–
NC(=O)CC(=O)c1cccc(Cl)c1	–	–	> 312 µM	–
NC(=O)c1scnc1-c1cccc(I)c1	–	–	> 312 µM	–
NC(=O)c1sc(N)nc1-c1ccc(Cl)c(Br)c1	–	–	118 µM	–
NC(=O)c1[nH]cnc1-c1cccc(Cl)c1	> 312 µM	> 312 µM	79.8 µM	–
NC(=O)c1scnc1-c1cccc(-c2ccccc2)c1	–	–	> 312 µM	–
NC(=O)c1scnc1-c1ccc(Cl)c(Br)c1	–	–	87.5 µM	–
N#CCC(=O)c1cccc(Cl)c1	> 312 µM	28 µM	4.1 µM	–
N#CCC(=O)c1ccc(Cl)c(Br)c1	–	–	> 312 µM	–
NC(=O)c1scnc1-c1ccccc1	–	–	283 µM	–
C[C@@H]1CC=C2[C@@H](CCC[C@@]2(C)CC[C@@]2(C)C3=CCCC(C)(C)[C@H]3CC[C@@H]2C)[C@]1(C)Cc1cc(OS(=O)(=O)O)ccc1OS(=O)(=O)O	–	–	–	Activity [7]: Active
NC(=O)c1scnc1-c1cccc(C(=O)c2ccccc2)c1	> 312 µM	77 µM	16.3 µM	–
NC(=O)c1sc(N)nc1-c1cccc(C(=O)c2ccccc2)c1	> 312 µM	> 312 µM	44.1 µM	–
NC(=O)c1[nH]cnc1-c1cccc(-c2ccccc2)c1	–	–	> 312 µM	–
NC(=O)c1[nH]cnc1-c1cccc(C(=O)c2ccccc2)c1	–	–	> 312 µM	–
NC(=O)c1sc(N)nc1-c1cccc(Cl)c1	> 312 µM	> 312 µM	54.4 µM	–
N#CCC(=O)c1cccc(-c2ccccc2)c1	233 µM	84 µM	33.4 µM	–
NC(=O)c1[nH]cnc1-c1ccccc1	–	–	300 µM	–
